Experimental data from paper PMC2193521 (The Journal of Experimental Medicine, 2001).
Entries after “also recorded” stand apart in the source; their conditions may differ.

Assays:
m6 TCR [1] = assay type: binding, mouse; settings: calculated from the flow cytometry kd, room temperature
Method in brief: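 T2-Ld cells (human lymphoblastoid line expressing Ld, ~3 × 10^6/ml) were loaded with peptide (~1–10 μM final) for 2 h at 37°C. They were stained for 30 min with full-length m6 TCR Drosophila supernatant, washed, and held at room temperature in PBS/1% BSA with F23.2 IgG (~300 μg/ml) as competitor. At timed points, ice-cold washes were done and residual TCR was detected by F23.1-biotin/SAv:PE flow cytometry. n = 2–3.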

m6 TCR [2] = assay: SPR of TCR binding to immobilized null MCMV/L^d/Ig; design: species or system mouse; settings: PBS, 25°C
Method in brief: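 MCMV-loaded Ld/IgG1 fusion (peptide at 100-fold molar excess, pH 6.5, 37°C 1.5 h; refolded pH 7.4, 4°C 24 h; G-200 repurified) was captured on a CM5 chip coated with rabbit anti-mouse IgG. Drosophila-expressed His6 soluble m6 TCR, Ni-NTA and gel-filtration purified, was injected at several concentrations at 30 μl/min. Responses were blank-surface subtracted; regeneration used 10 mM glycine, pH 1.5.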

Substance	t1/2 of m6 TCR on cell-bound peptide/L^d (m6 TCR [1])	TCR binding to peptide/L^d/Ig immobilized on the chip (m6 TCR [2])
QL9-M5: QL9 variant containing a position five (Phe) substitution (QLSPMPFDL)	140 s	
QL9-Y5: QL9 variant with a Tyr substitution for the Phe at position 5 (QLSPYPFDL)	1,180 s	
YPHFMPTNL [MCMV]		not observed; also recorded: undetectable
